The term pIC50 denotes −log10 of the IC50, conventionally taken in molar units. A higher pIC50 goes with a low IC50. The term IC50 denotes the concentration needed to halve the response being measured.

From ChEMBL document CHEMBL2321658 (ACS Med Chem Lett, 2013) come the findings set out here.

Molecules are shown by their SMILES. pIC50: −log10 of the molar value. Activity calls are given as the source filed them. The calls are words filed in the database; no cut-off is given here.

One test deals with SK-BR-3. In words: Antiproliferative activity against human SKBR3 cells. The class given is functional, cell-based. Summed up:
(§1)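 Cell growth inhibition with values in µM, reported as mean ± standard deviation from at least two separate experiments, each run in triplicate.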

Test [1] relates to MCF7. In words: Antiproliferative activity against human MCF7 cells. The class given is functional, cell-based. Summed up: as §1
In test [2] the target is T1, Heat shock protein HSP90 (Homo sapiens, UniProt P07900+P08238). In words: Inhibition of Hsp90 in human MCF7 cells assessed as Her2 degradation after 24 hrs by Western blot analysis. The class given is cell-based. Summed up: (§2)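 MCF-7 cells treated across a range of concentrations (in µM). Cell lysates were analysed by western blot for the Hsp90-dependent client proteins Her2, Raf and Akt. Geldanamycin (500 nM) served as positive control and DMSO as negative control.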
(Immunoblotting shows a protein as a band on a membrane.)

The target in test [3] is T1, Heat shock protein HSP90. The test can be described thus: Inhibition of Hsp90 in human MCF7 cells assessed as Akt degradation after 24 hrs by Western blot analysis. In kind it is cell-based. Summed up:
as §2

Test [4] deals with MCF7. The test can be described thus: Effect on Hsp90 level in human MCF7 cells after 24 hrs by Western blot analysis. The class given is functional, cell-based.
Test [5] concerns the target T1, Heat shock protein HSP90. The test can be described thus: Inhibition of Hsp90 in human MCF7 cells assessed as Raf degradation after 24 hrs by Western blot analysis. The class given is cell-based. Summed up: as §2
The next test concerns the target SKBr3 (Homo sapiens). The test can be described thus: Antiproliferative activity against human SKBr3 cells.
Test [6] has as its target T1, Heat shock protein HSP90. The test can be described thus: Inhibition of Hsp90 (unknown origin). The class given is protein assay.

Consider `C=CCc1cc(C(=O)Nc2cc3ccc(OC4CCN(C)CC4)c(C)c3oc2=O)ccc1O`, for which the negative logarithm of the IC50 (pIC50) with SK-BR-3 is 5.61; in the test on MCF7 [1] it was 5.66.

For `CC(C)=CCc1cc(C(=O)Nc2cc3ccc(OC4CCN(C)CC4)c(C)c3oc2=O)ccc1OCCCN(C)C`, the inhibition result at Heat shock protein HSP90 [2], on Heat shock protein HSP90 [3] and on Heat shock protein HSP90 [5] was “Dose-dependent effect” each time. The pIC50 in the test with SK-BR-3 was 6.60; with MCF7 [1], 6.34. Besides, in the test with MCF7 [4], the outcome was inactive.

`Cc1c(OC2CCN(C)CC2)ccc2cc(NC(=O)c3ccccc3)c(=O)oc12`: the negative logarithm of the IC50 (pIC50) in the test on SK-BR-3 is 4.94; with MCF7 [1] it was 4.93.

For the compound `COc1cccc(-c2cc(C(=O)Nc3cc4ccc(O[C@@H]5OC(C)(C)[C@H](OC)[C@@H](O)[C@H]5O)c(OC)c4oc3=O)ccc2OC)c1`, the IC50 against SKBr3 (Homo sapiens) worked out at 13900 nM. This lies in the double-digit micromolar range.

For the compound `COc1ccc(C(=O)Nc2cc3ccc(OC4CCN(C)CC4)c(C)c3oc2=O)cc1-c1cccc(OC(C)=O)c1`, the pIC50 with SK-BR-3 was 6.54; in the test on MCF7 [1], 6.44.

`COc1cccc(-c2cc(C(=O)Nc3cc4ccc(OC5CCN(C)CC5)c(C)c4oc3=O)ccc2O)c1`: the pIC50 is 6.07 in the test with SK-BR-3 and 6.09 in the test with MCF7 [1].

Turning to `CCCCOc1ccc(C(=O)Nc2cc3ccc(OC4CCN(C)CC4)c(C)c3oc2=O)cc1CC=C(C)C`, the pIC50 in the test with SK-BR-3 was 5.85; in the test with MCF7 [1], 5.84.

In turn, `COc1cccc(-c2cc(C(=O)Nc3cc4ccc(OC5CCN(C)CC5)c(C)c4oc3=O)ccc2OC)c1` displayed an IC50 at SKBr3 (Homo sapiens) of 1340 nM. This lies in the single-digit micromolar range.

Consider `Cc1ccc(NC(=O)Nc2cc3ccc(OC4CCN(C)CC4)c(C)c3oc2=O)cc1C`, for which the IC50 on SKBr3 (Homo sapiens) came out at 310 nM.

With `C=CCc1cc(C(=O)Nc2cc3ccc(OC4CCN(C)CC4)c(C)c3oc2=O)ccc1OC(C)=O`, the values for the pIC50 in the test on SK-BR-3 and in the test with MCF7 [1] were 5.65 and 5.70, respectively.

`COc1ccc(C(=O)Nc2cc3ccc(OC4CCN(C)CC4)c(C)c3oc2=O)cc1-c1cccc(O)c1`: the pIC50 in the test on SK-BR-3 was 6.51; in the test on MCF7 [1] it was 6.42. The IC50 against Heat shock protein HSP90 [6] was determined as 310 nM.

At SKBr3 (Homo sapiens), `CO[C@@H]1[C@@H](O)[C@@H](O)[C@H](Oc2ccc3cc(NC(=O)c4ccc(O)c(CC=C(C)C)c4)c(=O)oc3c2C)OC1(C)C` showed an IC50 of 10900 nM.

Compound `COc1cccc(-c2cc(C(=O)Nc3cc4ccc(O[C@@H]5OC(C)(C)[C@H](OC)[C@@H](O)[C@H]5O)c(C)c4oc3=O)ccc2OC)c1` showed an IC50 against SKBr3 (Homo sapiens) of 7500 nM.

On to `CC(C)=CCc1cccc(C(=O)Nc2cc3ccc(OC4CCN(C)CC4)c(C)c3oc2=O)c1`, for which the results for the pIC50 in the test with SK-BR-3 and with MCF7 [1] were 5.77 and 5.68, respectively.

`CC(=O)Oc1ccc(C(=O)Nc2cc3ccc(OC4CCN(C)CC4)c(C)c3oc2=O)cc1`: the figures for the pIC50 with SK-BR-3 and in the test with MCF7 [1] were 5.78 and 5.79, respectively.

As to `COc1ccc(C(=O)Nc2cc3ccc(OC4CCN(C)CC4)c(C)c3oc2=O)cc1CC=C(C)C`, the pIC50 in the test with SK-BR-3 is 5.85; with MCF7 [1], 5.80.

As to `CC(=O)Oc1ccc(C(=O)Nc2cc3ccc(OC4CCN(C)CC4)c(C)c3oc2=O)cc1Cl`, the pIC50 was 5.46 in the test with SK-BR-3 and 5.79 in the test with MCF7 [1].

As to `CC(C)=CCc1cc(C(=O)Nc2cc3ccc(OC4CCN(C)CC4)c(C)c3oc2=O)ccc1OC1CCN(C)CC1`, the figures for the negative logarithm of the IC50 (pIC50) with SK-BR-3 and with MCF7 [1] were 6.68 and 6.33, respectively.

`COc1ccc(C(=O)Nc2cc3ccc(O[C@@H]4OC(C)(C)[C@H](OC)[C@@H](O)[C@H]4O)c(C)c3oc2=O)cc1-c1cccc(O)c1` yielded an IC50 on SKBr3 (Homo sapiens) of 2900 nM.

For the compound `Cc1c(OC2CCN(C)CC2)ccc2cc(NC(=O)c3ccc(O)c(Cl)c3)c(=O)oc12`, the pIC50 was 5.64 in the test with SK-BR-3 and 5.83 in the test on MCF7 [1].

In turn, `Cc1c(OCCC2CCCCN2)ccc2cc(NC(=O)Nc3ccc(Cl)cc3)c(=O)oc12` (centres undefined) registered an IC50 against SKBr3 (Homo sapiens) of 210 nM.

As for `Cc1c(OC2CCN(C)CC2)ccc2cc(NC(=O)c3ccc(O)cc3)c(=O)oc12`, the results for the negative-log IC50 (pIC50) in the test on SK-BR-3 and in the test with MCF7 [1] were 6.08 and 5.84, respectively.

Regarding `Cc1c(OC2CCN(C)CC2)ccc2cc(NC(=O)Nc3ccc(Cl)cc3)c(=O)oc12`, on SKBr3 (Homo sapiens), the half-maximal inhibitory concentration (IC50) stood at 170 nM.

On to `C#CCOc1ccc(C(=O)Nc2cc3ccc(OC4CCN(C)CC4)c(C)c3oc2=O)cc1CC=C(C)C`, for which the pIC50 is 5.85 in the test on SK-BR-3 and 5.95 in the test with MCF7 [1].

Consider `CC(C)=CCc1cc(C(=O)Nc2cc3ccc(OC4CCN(C)CC4)c(C)c3oc2=O)ccc1OCCN(C)C`, for which the pIC50 is 6.48 in the test on SK-BR-3 and 6.14 in the test on MCF7 [1].

For `COc1cccc(-c2cc(C(=O)Nc3cc4ccc(OC5CCN(C)CC5)c(C)c4oc3=O)ccc2OC(C)=O)c1`, the pIC50 in the test on SK-BR-3 and in the test on MCF7 [1] was 6.04 throughout.

At SKBr3 (Homo sapiens), `Cc1ccc(NC(=O)Nc2cc3ccc(OC4CCN(C)CC4)c(C)c3oc2=O)cc1` yielded an IC50 of 270 nM.

In the case of `Cc1c(OC2CCN(C)CC2)ccc2cc(NC(=O)c3ccc4c(c3)CCC(C)(C)O4)c(=O)oc12`, the pIC50 is 5.46 in the test on SK-BR-3 and 5.30 in the test with MCF7 [1].

`Cc1c(OC2CCN(C)CC2)ccc2cc(NC(=O)c3ccc(O)c(CCC(C)C)c3)c(=O)oc12`: the negative-log IC50 (pIC50) in the test on SK-BR-3 was 6.22; with MCF7 [1], 5.90.
